Data taken from ChEMBL document CHEMBL1125341, “Delta opioid antagonist activity and binding studies of regioisomeric isothiocyanate derivatives of naltrindole: evidence for delta receptor subtypes” (J Med Chem, 1992).

How the values were obtained:
[1] = species on record: Cavia porcellus; experiment: compound was evaluated for agonist activity in smooth muscle preparation of guinea pig ileum (GPI) at 1 uM concentration; assay type: functional; conditions: Muscle tissue
Procedure, shortened: (§1)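 Ligand at 1 µM tested directly on guinea pig ileum longitudinal muscle or mouse vas deferens; percent inhibition of the preparation recorded. Mean ± SEM of 3 experiments.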

[2] = test system: Mus musculus; experiment: Compound was tested for antagonistic activity of opioid agonist induced antinociception by using DPDPE as agonist, administered icv in mice; assay type: functional
Procedure, shortened: (§2)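 Mice received isothiocyanate 10 nmol icv 24 h before testing. Agonist ED50 was then found in the abdominal stretch assay: DPDPE and DSLET given icv, morphine and U50488 given sc. Result is the ED50 ratio, treated over untreated control mice, with significance testing.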

[3] = test system: Mus musculus; experiment: Compound was tested for antagonistic activity of opioid agonist induced antinociception by using DSLET as agonist, administered icv in mice; assay type: functional; procedure, shortened: as §2
[4] = test system: Mus musculus; experiment: Compound was tested for antagonistic activity of opioid agonist induced antinociception by using U-50,488H as agonist, administered sc in mice; assay type: functional; procedure, shortened: as §2
[5] = test system: Mus musculus; experiment: Compound was tested for antagonistic activity of opioid agonist induced antinociception by using morphine as agonist, administered sc in mice; assay type: functional; procedure, shortened: as §2
[6] = species on record: Mus musculus; experiment: compound was evaluated for agonist activity in smooth muscle preparation of mouse vas deferens (MVD) at 1 uM concentration; assay type: functional; conditions: Muscle tissue; procedure, shortened: as §1
[7] = target: Delta-type opioid receptor (Rattus norvegicus) (UniProt P33533); experiment: Compound was evaluated for its effect towards […] binding to Opioid receptor delta 1 at 0.25 nM concentration activity expressed as Bmax
[8] = target: Delta-type opioid receptor (Rattus norvegicus) (UniProt P33533); experiment: Compound was evaluated for its effect on the [3H]DSLET binding towards Opioid receptor delta 2 at 0.25 nM concentration; activity expressed as Bmax
[9] = target: Delta-type opioid receptor (Rattus norvegicus) (UniProt P33533); experiment: Compound was evaluated for its effect on the [3H]DSLET binding towards Opioid receptor delta 2 at 4 nM concentration; activity expressed as Bmax
[10] = target: T1, Delta-type opioid receptor (Rattus norvegicus, UniProt P33533); experiment: Compound was evaluated for its effect towards [3H]DSLET binding to Opioid receptor delta 2 at 0.25 nM concentration
[11] = target: T1, Delta-type opioid receptor; experiment: Compound was evaluated for its effect towards [3H]DPDPE binding to Opioid receptor delta 1 at 0.25 nM concentration expressed as dissociation constant
[12] = Prewash IC50 ratio obtained by dividing the IC50 of the DADLE in presence of the antagonist by the IC50 of the agonist alone in the same tissue preparation against delta receptor in mouse vas deferens; assay type: functional
Procedure, shortened: (§3)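 Guinea pig ileum longitudinal muscle (morphine, ethylketazocine) or mouse vas deferens (DADLE). Tissue was exposed to antagonist at 100 nM, or 1 nM for one isomer, for 30 min before agonist concentration-response. Prewash ratio is agonist IC50 with antagonist over IC50 alone in the same tissue. Where the shift was significant, tissue was washed extensively and IC50 redetermined; postwash ratio is over control IC50. Mean ± SEM.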

[13] = target: Kappa-type opioid receptor (UniProt P41145); experiment: Prewash IC50 ratio obtained by dividing the IC50 of the ethylketazocine in presence of the antagonist by the IC50 of the agonist alone in the same tissue preparation against opioid receptor kappa in guinea pig ileum; assay type: functional, tissue-based; procedure, shortened: as §3
[14] = target: Mu-type opioid receptor (UniProt P35372); experiment: Prewash IC50 ratio obtained by dividing the IC50 of the morphine in presence of the antagonist by the IC50 of the agonist alone in the same tissue preparation against opioid receptor mu in guinea pig ileum; assay type: functional, tissue-based; procedure, shortened: as §3
[15] = Post wash IC50 ratio obtained by dividing the IC50 of the DADLE in presence of the antagonist by the IC50 of the agonist alone in the same tissue preparation against delta receptor in mouse vas deferens; assay type: functional; procedure, shortened: as §3
[16] = target: Mu-type opioid receptor (UniProt P35372); experiment: Post wash IC50 ratio obtained by dividing the IC50 of the morphine in presence of the antagonist by the IC50 of the agonist alone in the same tissue preparation against opioid receptor mu in guinea pig ileum; assay type: functional, tissue-based; procedure, shortened: as §3

Mu-type opioid receptor, sequence (P35372 whole entry): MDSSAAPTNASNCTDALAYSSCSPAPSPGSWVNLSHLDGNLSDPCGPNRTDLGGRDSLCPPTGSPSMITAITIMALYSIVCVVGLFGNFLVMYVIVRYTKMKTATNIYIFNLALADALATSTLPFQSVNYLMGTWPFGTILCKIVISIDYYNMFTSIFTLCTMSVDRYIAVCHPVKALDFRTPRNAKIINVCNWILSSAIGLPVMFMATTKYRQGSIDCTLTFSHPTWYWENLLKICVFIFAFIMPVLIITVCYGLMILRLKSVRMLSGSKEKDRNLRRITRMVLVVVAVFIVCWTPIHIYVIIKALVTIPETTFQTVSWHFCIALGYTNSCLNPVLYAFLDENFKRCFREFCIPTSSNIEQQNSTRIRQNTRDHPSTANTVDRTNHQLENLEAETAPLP
Delta-type opioid receptor (Rattus norvegicus), sequence (P33533 whole entry): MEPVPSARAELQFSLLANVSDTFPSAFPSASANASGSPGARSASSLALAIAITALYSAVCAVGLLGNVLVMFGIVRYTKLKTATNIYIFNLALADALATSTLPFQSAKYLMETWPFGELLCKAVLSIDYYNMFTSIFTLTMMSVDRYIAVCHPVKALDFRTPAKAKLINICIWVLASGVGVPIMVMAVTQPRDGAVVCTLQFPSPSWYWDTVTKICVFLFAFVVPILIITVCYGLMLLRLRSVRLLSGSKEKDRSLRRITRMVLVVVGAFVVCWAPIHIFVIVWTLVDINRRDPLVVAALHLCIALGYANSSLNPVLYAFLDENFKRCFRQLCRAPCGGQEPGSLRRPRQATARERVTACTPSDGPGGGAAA
Kappa-type opioid receptor, sequence (P41145 whole entry): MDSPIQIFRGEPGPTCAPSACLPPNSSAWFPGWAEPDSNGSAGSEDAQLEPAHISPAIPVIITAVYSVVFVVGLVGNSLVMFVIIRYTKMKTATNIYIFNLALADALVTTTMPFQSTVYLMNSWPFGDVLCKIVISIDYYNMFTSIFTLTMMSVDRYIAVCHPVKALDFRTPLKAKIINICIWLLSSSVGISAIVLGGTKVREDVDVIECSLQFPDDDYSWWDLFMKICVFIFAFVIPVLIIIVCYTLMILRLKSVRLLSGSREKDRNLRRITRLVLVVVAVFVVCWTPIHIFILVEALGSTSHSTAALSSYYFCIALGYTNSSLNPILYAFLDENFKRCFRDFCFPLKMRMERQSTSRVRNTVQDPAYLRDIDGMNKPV
T1 sequence (P33533 whole entry): as the sequence (P33533 whole entry) above

Compound | inhibition at 1 µM [1] | ED50 ratio [2] | ED50 ratio [3] | ED50 ratio [4] | ED50 ratio [5] | inhibition at 1 µM [6] | Bmax (fM (mg of protein)-1) [7] | Bmax (fM (mg of protein)-1) [8] | Bmax (fM (mg of protein)-1) [9] | Kd [10] | Kd [11] | Ratio [12] | Ratio [13] | Ratio [14] | Ratio [15] | Ratio [16]
Oc1ccc2c3c1OC1c4[nH]c5c(N=C=S)cccc5c4CC4(O)C(C2)N(CC2CC2)CCC314 (stereo unspecified) | 5.9% | 3.7 | 3 | 0.8 | 2 | 31.8% | 5.6 | 208 | 361 | 15.7 nM | 2.3 nM | 7.99 | 0.81 | 15 | 16.1 | 53
Oc1ccc2c3c1OC1c4[nH]c5ccc(N=C=S)cc5c4CC4(O)C(C2)N(CC2CC2)CCC314 (stereo unspecified) | -2.4% | 0.6 | 52.1 | 3.2 | 1.3 | 18.8% |  |  |  |  |  | 6.68 | 0.93 | 0.9 | 7.71 | 
Oc1ccc2c3c1OC1c4[nH]c5cc(N=C=S)ccc5c4CC4(O)C(C2)N(CC2CC2)CCC314 (stereo unspecified) | 12.4% | 9.2 | 6.8 | 0.9 | 1.4 | 0% |  |  |  |  |  | 155 | 1.04 | 1.44 | 185 | 
Oc1ccc2c3c1OC1c4[nH]c5cccc(N=C=S)c5c4CC4(O)C(C2)N(CC2CC2)CCC314 (stereo unspecified) | 1% | 2.6 | 1.6 | 1.6 | 1.2 | 24.4% |  |  |  |  |  | 4.59 | 0.51 | 0.77 | 3.71 | 
